Assay outcomes from PubChem BioAssay.
The list is not random: actives were taken first. Their share in the collection is about 2%.
FXN GAA850 act: activators of GAA850 frataxin (FXN) promoter | HEK293 lucGAA850 FXN promoter luciferase reporter, 24 h; percent of 10 µM SAHA response | actives 0.56% (n = 360,000) | AID 540364 | activation, % at 6 µM;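 active = activation above the average of all compounds screened plus 3 SD, cutoff fixed separately per campaign, cut at about 7.5% in these data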;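 also: 0% = DMSO wells and 100% = 10 µM SAHA wells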
EBI2 antag: blocks human EBI2 receptor beta-arrestin signaling. P32249. EBI2 beta-arrestin recruitment, luminescence, 7a,25-OHC stimulated. inhibition, % at 5 µM. actives 0.81% (n = 360,000); in the data active = inhibition above about 38%;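 also: enzyme fragment complementation signal reports receptor beta-arrestin coupling in cells; 0% = agonist plus DMSO wells and 100% = wells without agonist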
APJ agonist: APJ receptor agonism | actives 0.11% (n = 330,000) | CHO-K1 APJ PathHunter beta-arrestin, luminescence; 0% DMSO wells, 100% apelin | activation, % at 20 µM | AID 2520;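 active = activation more than six SD over the plate average, tested at 20 µM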;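 also: 0% = DMSO alone and 100% = apelin-13 at 10 nM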
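assay system = CHO-K1 APJ beta-arrestin complementation cell line | input = cell density 1000 per well | dosing = compound 20 µM once, DMSO 1% | timing = compound 90 min 25 °C, reagent 1 h | measured by = luminescence from split beta-galactosidase complementation, Galacton Star/Emerald II substrate | read-out basis = APJ agonist activity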
CXCR6 block: blocks human CXCR6 beta-arrestin recruitment; O00574; CHO-K1 PathHunter CXCR6 beta-arrestin, luminescence; inhibition, % at 20 µM; actives 0.36% (n = 360,000); AID 602244; in the data active = inhibition above about 34%, passing the limit was not always enough;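 also: antagonist mode with CXCL16 agonist at 10 nM final; 0% = 10 nM CXCL16 with DMSO and 100% = unstimulated wells without agonist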
APJ antag: blocks the human apelin receptor APJ | CHO-K1 APJ beta-arrestin complementation, luminescence | AID 2521 | actives 0.32% (n = 330,000) | inhibition, % at 20 µM | P35414;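 active = inhibition above about 40% at 20 µM, limit read from the data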;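 also: cells challenged with 10 nM apelin-13 agonist together with compound; plate controls were apelin-13 plus DMSO wells for no effect and DMSO wells lacking apelin-13 for full effect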
CCR6 antag: blocks CCL20-driven beta-arrestin recruitment at human CCR6. AID 493098. actives 0.49% (n = 340,000). CHO-K1 CCR6 PathHunter beta-arrestin, luminescence, CCL20-stimulated. inhibition, % at 20 µM. P51684;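 active = compounds whose inhibition of the agonist-driven luminescence signal at 20 µM reaches about 50%, limit read from the data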;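 also: cells stimulated with CCL20 at 14 nM final; plate controls were DMSO with CCL20 for no effect and DMSO without agonist for full effect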
Target sequence (P51684 whole entry, looked up): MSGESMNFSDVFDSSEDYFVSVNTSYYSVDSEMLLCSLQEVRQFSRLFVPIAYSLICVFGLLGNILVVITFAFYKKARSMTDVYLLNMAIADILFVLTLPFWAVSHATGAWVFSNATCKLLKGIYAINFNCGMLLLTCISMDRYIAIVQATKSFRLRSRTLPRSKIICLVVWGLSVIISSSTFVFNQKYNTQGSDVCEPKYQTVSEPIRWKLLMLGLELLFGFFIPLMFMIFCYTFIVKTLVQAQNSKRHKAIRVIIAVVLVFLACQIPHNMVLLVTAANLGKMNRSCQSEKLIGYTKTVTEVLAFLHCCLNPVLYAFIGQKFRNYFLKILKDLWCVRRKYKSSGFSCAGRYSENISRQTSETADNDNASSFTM
GAA30 counter: activates GAA30 frataxin promoter, counter-screen for GAA850 activators; activation, % at 6 µM; shares compounds with FXN GAA850 act; HEK293 lucGAA30 FXN promoter luciferase, 24 h; DMSO = 0%, 5 µM ipriflavone = 100%; actives 66% (n = 1,900); AID 588350;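 active = mean activation above the mean of solvent-only control wells plus 3 SD, cut at about 22% in these data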;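 also: counterscreen of GAA850 promoter hits where activity marks nonselective or luminescence artifacts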
GAA850 confirm: GAA850 FXN promoter activation confirmation; activation, % at 6 µM; AID 588351; shares compounds with FXN GAA850 act; HEK293 lucGAA850 FXN promoter luciferase reporter, 24 h; 100% = activation by SAHA; actives 86% (n = 1,900);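 active = mean activation above a set limit taken from the primary screen, cut at about 8% in these data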;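 also: 0% = DMSO wells and 100% = 10 µM SAHA wells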
The depositor's hits bear a star.

How did CCc1ccc(N(CC(=O)NC(C)C)C(=O)CCC(=O)Nc2nccs2)cc1 do in these assays?
FXN GAA850 act: 1.5; EBI2 antag: -7.2; APJ agonist: -2.8; CXCR6 block: 5.2; APJ antag: 17.6; CCR6 antag: 6.7

What do the screens show for `O=C(NCc1ccccc1)/C(=C\c1ccc(F)cc1)NC(=O)c1ccco1`?
FXN GAA850 act: 0.1; EBI2 antag: 0.1; CXCR6 block: -0.6

What do the screens show for `COc1ccc(NC(=O)CSc2nnc(NC(=O)C3CC3)s2)cc1OC`?
FXN GAA850 act: 0.5; EBI2 antag: -8.1; APJ agonist: -1.7; CXCR6 block: -0.5; APJ antag: 6.4; CCR6 antag: 4.0

How did CCn1c(SCC(=O)Nc2oc(-c3ccccc3)c(-c3ccccc3)c2C#N)nnc1-c1cc(OC)cc(OC)c1 do in these assays?
FXN GAA850 act: 13.0*; EBI2 antag: 27.9; APJ agonist: -3.1; CXCR6 block: 6.7; APJ antag: -12.9; CCR6 antag: 21.5; GAA30 counter: 11.6; GAA850 confirm: 0.6

How did O=S1(=O)CCN(C2CC2)CC1 do in these assays?
FXN GAA850 act: -0.3; EBI2 antag: -3.5; CXCR6 block: -2.2

How did CC(NC(=O)COC(=O)[C@@H]1CCCN1S(=O)(=O)c1ccccc1F)C12CC3CC(CC(C3)C1)C2 (some centres undefined) do in these assays?
FXN GAA850 act: 8.8*; EBI2 antag: 3.2; APJ agonist: -0.7; CXCR6 block: 0.2; APJ antag: -25.1; CCR6 antag: 14.2; GAA30 counter: 27.8*; GAA850 confirm: 14.7*

What do the screens show for `Cc1ccc(NC(=O)c2ccc([N+](=O)[O-])o2)cc1C`?
FXN GAA850 act: 7.7*; EBI2 antag: 5.4; APJ agonist: 5.7; CXCR6 block: -3.8; APJ antag: -65.9; CCR6 antag: -1.4; GAA30 counter: 56.1*; GAA850 confirm: 35.0*

How did COc1ccc(-c2nc3c(Br)c(N)c(Br)cc3o2)cc1 do in these assays?
FXN GAA850 act: 6.9; EBI2 antag: 1.7; APJ agonist: -1.8; CXCR6 block: 6.1; APJ antag: -12.5; CCR6 antag: -6.2

Results for Cc1ccc(C(=O)Nc2ncc(Cc3ccc(SC(F)F)cc3)s2)cc1 ?
FXN GAA850 act: 7.6*; EBI2 antag: -46.8; APJ agonist: 3.5; CXCR6 block: -17.6; APJ antag: -12.1; CCR6 antag: -18.7; GAA30 counter: -11.5; GAA850 confirm: 37.0*

Results for O=C(NCc1ccccc1)C(c1ccc(C(F)(F)F)cc1)N1CCN(CCN2CCOCC2)CC1 (centres undefined) ?
EBI2 antag: -7.5

How did CNC(=O)c1ccc(S(=O)(=O)c2ccc(Cl)cc2)c(NC(C)=O)c1 do in these assays?
FXN GAA850 act: 0.6; EBI2 antag: -16.0; APJ agonist: -4.1; CXCR6 block: 8.5; APJ antag: 10.1; CCR6 antag: -2.7

Results for O=C(CCNC(=O)c1ccccc1Cl)Nc1ccc2c(c1)OCCO2 ?
FXN GAA850 act: -2.9; EBI2 antag: 6.6; CXCR6 block: -4.0

Results for CCC(CC)c1nnc(NC(=O)CN2C(=O)C3C4C=CC(C4)C3C2=O)s1 (centres undefined) ?
FXN GAA850 act: 9.9*; EBI2 antag: 4.5; APJ agonist: -2.3; CXCR6 block: 0.4; APJ antag: 13.6; CCR6 antag: -24.6; GAA30 counter: 14.1; GAA850 confirm: 7.0

Results for COc1ccccc1-c1cnc(C(O)c2cccc(CN3CCCCC3)c2)[nH]1 (centres undefined) ?
FXN GAA850 act: 1.1; EBI2 antag: 0.3; CXCR6 block: 3.1

What do the screens show for `Cc1ccc(Nc2nc3ccccc3[nH]2)nc1`?
FXN GAA850 act: 9.4*; EBI2 antag: -4.7; APJ agonist: -1.3; CXCR6 block: 12.5; APJ antag: 6.0; CCR6 antag: 17.9; GAA30 counter: 85.6*; GAA850 confirm: 42.5*

How did COc1ccccc1C(=O)Nc1ccc(C(=O)/C=C/c2cccs2)cc1 do in these assays?
FXN GAA850 act: 8.5*; EBI2 antag: 16.7; APJ agonist: 4.6; CXCR6 block: 0.7; APJ antag: 5.7; CCR6 antag: 15.3; GAA30 counter: 22.5*; GAA850 confirm: 12.6*

What do the screens show for `COc1cc(C(=O)NN=Cc2ccc(N(C)C)cc2)cc(OC)c1OC`?
FXN GAA850 act: -3.2; EBI2 antag: -22.0; CXCR6 block: 1.1

How did COc1ccc(Cn2nnc3c(=O)[nH]c(C(=O)NCCc4ccc(F)cc4)nc32)cc1OC do in these assays?
FXN GAA850 act: 19.7*; EBI2 antag: -4.1; APJ agonist: -2.3; CXCR6 block: -6.1; APJ antag: 13.2; CCR6 antag: -5.5; GAA30 counter: 8.6; GAA850 confirm: 9.0*

What do the screens show for `COc1ccc(CCNC(=O)CCC(=O)n2ncc3ccc(Cl)cc32)cc1OC`?
FXN GAA850 act: 0.5; EBI2 antag: -2.4; APJ agonist: 3.7; CXCR6 block: 7.8; APJ antag: 1.7; CCR6 antag: -7.2

How did COc1cc(/C=N/NC(=O)Nc2cccc3nsnc23)cc(OC)c1OC do in these assays?
FXN GAA850 act: 0.3; EBI2 antag: -4.0; CXCR6 block: 1.3; CCR6 antag: -19.0

Results for O=C(N/N=C/c1ccc(O)cc1)Nc1cccc2nsnc12 ?
FXN GAA850 act: 10.5*; EBI2 antag: 20.8; APJ agonist: -2.9; CXCR6 block: 4.4; APJ antag: -3.3; CCR6 antag: 6.9; GAA30 counter: 56.9*; GAA850 confirm: 36.6*

Results for COc1cc2c(cc1OC)/C(=C/C(=O)c1ccccc1F)NCC2 ?
FXN GAA850 act: 8.3*; EBI2 antag: -3.0; APJ agonist: 1.7; CXCR6 block: -5.7; APJ antag: -1.6; CCR6 antag: 10.6; GAA30 counter: 16.6; GAA850 confirm: 12.4*

How did CC(=O)c1cccc(N(C(=O)CNC(=O)c2ccco2)C(C(=O)NC2CCCC2)c2ccncc2)c1 (centres undefined) do in these assays?
FXN GAA850 act: -0.8; EBI2 antag: -1.0; APJ agonist: -0.3; CXCR6 block: 4.6; APJ antag: 10.5; CCR6 antag: 1.9
